The source of these data is ChEMBL document CHEMBL1155522, “Molecular docking studies of phlorotannins from Eisenia bicyclis with BACE1 inhibitory activity” (Bioorg Med Chem Lett, 2010).

In experiment [1] the target is T1, Beta-secretase 1 (Homo sapiens, UniProt P56817). Put plainly: Noncompetitive inhibition of human recombinant BACE1 after 60 mins by Dixon plot analysis. The method, boiled down:
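Inhibitor dissolved in 10% DMSO and tested at two concentrations. A Dixon plot of reciprocal enzyme velocity (1/V) against inhibitor concentration was used to assign the inhibition type and to derive the Ki of the enzyme–inhibitor complex.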

The target of experiment [2] is T1, Beta-secretase 1. Put plainly: Inhibition of human recombinant BACE1 after 60 mins by FRET assay. A digest of the protocol:
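Test samples dissolved in 10% DMSO; the 50% inhibitory concentration is reported as mean ± S.E.M. of triplicate determinations.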

Molecules are shown by their SMILES.

T1 sequence (P56817 whole entry): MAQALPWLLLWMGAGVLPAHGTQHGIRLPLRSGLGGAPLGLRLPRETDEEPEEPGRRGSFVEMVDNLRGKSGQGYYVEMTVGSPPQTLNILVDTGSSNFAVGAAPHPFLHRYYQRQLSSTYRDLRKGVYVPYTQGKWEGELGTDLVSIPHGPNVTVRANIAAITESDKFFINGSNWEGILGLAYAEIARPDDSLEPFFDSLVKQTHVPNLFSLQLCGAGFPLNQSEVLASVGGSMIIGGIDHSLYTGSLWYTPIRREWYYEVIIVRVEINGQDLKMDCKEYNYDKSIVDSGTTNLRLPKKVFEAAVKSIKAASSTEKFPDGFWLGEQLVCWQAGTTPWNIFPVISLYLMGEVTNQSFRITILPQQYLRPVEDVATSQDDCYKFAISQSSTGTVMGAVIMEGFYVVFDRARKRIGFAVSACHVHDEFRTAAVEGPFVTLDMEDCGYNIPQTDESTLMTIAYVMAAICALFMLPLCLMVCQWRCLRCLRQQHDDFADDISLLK

For `Oc1cc(O)cc(Oc2c(O)cc(O)c3c2Oc2c(O)cc(Oc4c(O)cc(Oc5c(O)cc(O)c6c5Oc5c(O)cc(O)cc5O6)cc4O)cc2O3)c1` [DIECKOL], the Ki in experiment [1] was 1.5 µM. Further, in experiment [2], the Activity result is “Dose-dependent effect” and the IC50 was determined as 2.21 µM.

For the molecule `Oc1cc(O)cc(Oc2c(O)cc(O)cc2Oc2c(O)cc(O)cc2O)c1` [TRIPHLOROETHOL A], the Ki in experiment [1] came to 12.1 µM. In experiment [2], the Activity entry was “Dose-dependent effect” and the IC50 came out at 11.7 µM.

As for `Oc1cc(O)cc(Oc2c(O)cc(O)c3c2Oc2c(O)cc4oc5c(Oc6cc(O)cc(O)c6)c(O)cc(O)c5c4c2O3)c1` [PHLOROFUCOFUROECKOL A], the Ki in experiment [1] was 1.3 µM. For the same molecule, in experiment [2], the Activity entry was “Dose-dependent effect” and the IC50 is 2.13 µM.

With `Oc1cc(O)cc(Oc2c(O)cc(O)c3c2Oc2c(O)cc(Oc4c(O)cc(O)cc4O)cc2O3)c1`, in experiment [1], the Ki came to 7.2 µM. Further, in experiment [2], the Activity entry is “Dose-dependent effect” and the IC50 was 8.59 µM.

`Oc1cc(O)cc(O)c1` [PHLOROGLUCINOL]: in experiment [2], the Activity entry was “Dose-dependent effect” and the IC50 was determined as 36.5 µM.

With `Oc1cc(O)cc(Oc2c(O)cc(O)c3c2Oc2c(O)cc(O)cc2O3)c1` [ECKOL], in experiment [1], the Ki stood at 13.9 µM. In experiment [2], the Activity result was “Dose-dependent effect” and the IC50 amounted to 12.2 µM.

With `Oc1cc(O)c2oc3cc(O)c4oc5cc(O)cc(O)c5oc4c3oc2c1` [DIOXINODEHYDROECKOL], the Ki in experiment [1] turned out to be 8 µM. Besides, in experiment [2], the Activity result is “Dose-dependent effect” and the IC50 amounted to 5.35 µM.

As for `O=c1c(O)c(-c2ccc(O)c(O)c2)oc2cc(O)cc(O)c12`, the Activity entry in experiment [2] is “Dose-dependent effect”.

Usually Ki stands for the dissociation constant of the complex between target and ligand, obtained from inhibition or displacement. A word on the IC50: it is the concentration that inhibits the measured activity by half.
